# Results published in ChEMBL document CHEMBL1136157, “Synthesis of 3a,4-dihydro-3H-[1]benzopyrano[4,3-c]isoxazoles, displaying combined 5-HT uptake inhibiting and alpha(2)-adrenoceptor antagonistic activities: a novel series of potential antidepressants” (Bioorg Med Chem Lett, 2003).
# Target: Sodium-dependent serotonin transporter (Rattus norvegicus) (UniProt P31652)
# Assay: In vivo effective dose required to inhibit p-chloroamphetamine induced excitation in rats upon subcutaneous administration
# Type: functional, organism-based
# Method in brief: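 Overnight-starved male Wistar rats (200–250 g) given test compound or solvent sc 1 h before p-chloroamphetamine (5 mg/10 mL/kg, sc). Excitation scored over a 15-min interval starting 45 min after pCA. A score <2 was the all-or-nothing criterion for inhibition (1.0% false positives, n>200). ED50 in mg/kg.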
# Sodium-dependent serotonin transporter (Rattus norvegicus), sequence (P31652 whole entry): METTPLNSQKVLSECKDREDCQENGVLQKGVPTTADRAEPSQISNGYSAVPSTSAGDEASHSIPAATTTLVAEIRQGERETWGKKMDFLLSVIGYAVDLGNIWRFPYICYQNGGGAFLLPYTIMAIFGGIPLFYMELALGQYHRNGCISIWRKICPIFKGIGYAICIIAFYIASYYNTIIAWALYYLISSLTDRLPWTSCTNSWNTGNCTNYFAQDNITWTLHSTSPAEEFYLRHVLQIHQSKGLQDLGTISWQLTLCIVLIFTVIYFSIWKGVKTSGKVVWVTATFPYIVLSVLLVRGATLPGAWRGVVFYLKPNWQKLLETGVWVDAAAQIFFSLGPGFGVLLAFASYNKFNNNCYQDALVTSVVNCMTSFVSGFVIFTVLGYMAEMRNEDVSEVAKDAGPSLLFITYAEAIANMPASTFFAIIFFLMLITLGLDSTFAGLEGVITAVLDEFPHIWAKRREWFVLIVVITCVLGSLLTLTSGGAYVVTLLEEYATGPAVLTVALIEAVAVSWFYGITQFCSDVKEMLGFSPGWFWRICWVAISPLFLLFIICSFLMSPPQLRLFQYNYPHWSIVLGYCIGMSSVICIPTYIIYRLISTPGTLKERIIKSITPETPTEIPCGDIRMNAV
row,Structure (SMILES),ED50 [mg/kg]
1,COc1cc2c(cc1OC)C1=NO[C@@H](CN3CCN(Cc4ccc5ccccc5c4)CC3)[C@@H]1CO2 (stereo in doubt; (-)15h) [listing 1 of 2 here],1.5
2,COc1cc2c(cc1OC)C1=NO[C@@H](CN3CCN(C/C=C/c4ccccc4)CC3)[C@@H]1CO2 (stereo in doubt; (+)5) [listing 1 of 2 here],0.51
3,COc1ccc2c(c1)C1=NOC(CN3CCN(C/C=C/c4ccccc4)CC3)C1CO2 (stereo not drawn),5
4,COc1cc2c(cc1OC)C1=NOC(CN3CCN(CCCc4ccccc4)CC3)C1CO2 (stereo not drawn),5
5,COc1cc2c(cc1OC)C1=NOC(CN3CCN(Cc4ccc5ncccc5c4)CC3)C1CO2 (stereo not drawn),0.63

# Target: T1, Alpha-2B adrenergic receptor (Homo sapiens, UniProt P18089)
# T1 sequence (P18089 whole entry): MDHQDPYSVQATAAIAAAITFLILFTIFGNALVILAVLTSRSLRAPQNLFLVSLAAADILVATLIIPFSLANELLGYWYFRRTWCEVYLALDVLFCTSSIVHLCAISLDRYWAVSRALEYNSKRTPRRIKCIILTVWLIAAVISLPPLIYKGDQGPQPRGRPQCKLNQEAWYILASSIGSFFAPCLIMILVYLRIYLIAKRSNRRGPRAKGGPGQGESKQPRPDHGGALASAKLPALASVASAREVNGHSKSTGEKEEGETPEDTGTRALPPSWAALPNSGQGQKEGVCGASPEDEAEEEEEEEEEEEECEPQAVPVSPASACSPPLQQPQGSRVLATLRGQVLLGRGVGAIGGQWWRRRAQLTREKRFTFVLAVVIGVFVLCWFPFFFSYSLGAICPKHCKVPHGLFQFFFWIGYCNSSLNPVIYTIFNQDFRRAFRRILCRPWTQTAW
# Assay: In vitro binding affinity towards human alpha-2B adrenergic receptor using [3H]rauwolscine
row,Structure (SMILES),Ki [nM]
1,COc1cc2c(cc1OC)C1=NO[C@@H](CN3CCN(C/C(C)=C/c4ccccc4)CC3)[C@@H]1CO2 (stereo in doubt; (+)15f) [listing 1 of 2 here],3
2,COc1cc2c(cc1OC)C1=NO[C@@H](CN3CCN(C/C=C/c4ccccc4)CC3)[C@@H]1CO2 (stereo in doubt; (+)5) [listing 2 of 2 here],14
3,COc1cc2c(cc1OC)C1=NO[C@@H](CN3CCN(C/C=C(\C)c4ccccc4)CC3)[C@@H]1CO2 (stereo in doubt; (-)15g),405
4,COc1cc2c(cc1OC)C1=NO[C@@H](CN3CCN(Cc4ccc5ccccc5c4)CC3)[C@@H]1CO2 (stereo in doubt; (-)15h) [listing 2 of 2 here],95
5,COc1cc2c(cc1OC)C1=NOC(CN3CCN(Cc4csc5ccccc45)CC3)C1CO2 (stereo not drawn),370
6,COc1cc2c(cc1OC)C1=NO[C@@H](CN3CCN(Cc4ccc5ccccc5c4)CC3)[C@@H]1CO2 (stereo in doubt; (+)15h),14
7,COc1cc2c(cc1OC)C1=NO[C@@H](CN3CCN(C/C=C/c4ccccc4)CC3)[C@@H]1CO2 (stereo in doubt; (-)5),42
8,COc1cc2c(cc1OC)C1=NOC(CN3CCN(C/C(C)=C/c4ccccc4)CC3)C1CO2 (stereo not drawn),7.5
9,COc1cc2c(cc1OC)C1=NO[C@@H](CN3CCN(C/C(C)=C/c4ccccc4)CC3)[C@@H]1CO2 (stereo in doubt; (-)15f) [listing 1 of 2 here],15
10,COc1cc2c(cc1OC)C1=NO[C@@H](CN3CCN(C/C=C(\C)c4ccccc4)CC3)[C@@H]1CO2 (stereo in doubt; (+)15g),14
11,COc1ccc2c(c1)C1=NOC(CN3CCN(C/C=C/c4ccccc4)CC3)C1CO2 (stereo not drawn),12
12,COc1cc2c(cc1OC)C1=NOC(CN3CCN(CCCc4ccccc4)CC3)C1CO2 (stereo not drawn),42
13,COc1cc2c(cc1OC)C1=NOC(CN3CCN(Cc4ccc5ncccc5c4)CC3)C1CO2 (stereo not drawn),721

# Target: T2, Alpha-2C adrenergic receptor (Homo sapiens, UniProt P18825)
# T2 sequence (P18825 whole entry): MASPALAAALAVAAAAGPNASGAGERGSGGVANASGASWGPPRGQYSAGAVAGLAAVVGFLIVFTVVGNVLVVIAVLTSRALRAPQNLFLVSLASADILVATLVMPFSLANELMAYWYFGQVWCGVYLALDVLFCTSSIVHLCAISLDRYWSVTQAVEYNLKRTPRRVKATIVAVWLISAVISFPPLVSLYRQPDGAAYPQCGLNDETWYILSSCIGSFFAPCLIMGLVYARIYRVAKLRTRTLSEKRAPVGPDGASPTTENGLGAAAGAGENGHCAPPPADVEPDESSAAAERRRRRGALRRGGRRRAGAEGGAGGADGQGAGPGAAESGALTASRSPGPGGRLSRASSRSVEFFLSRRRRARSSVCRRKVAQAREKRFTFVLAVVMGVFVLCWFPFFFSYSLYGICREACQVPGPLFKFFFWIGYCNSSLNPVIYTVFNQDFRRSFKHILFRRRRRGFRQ
# Assay: In vitro binding affinity towards human adrenergic alpha-2C adrenergic receptor using [3H]rauwolscine
row,Structure (SMILES),Ki [nM]
1,COc1cc2c(cc1OC)C1=NOC(CN3CCN(CCC(=O)c4ccccc4)CC3)C1CO2 (stereo not drawn),5.3
2,COc1cc2c(cc1OC)C1=NO[C@@H](CN3CCN(C/C(C)=C/c4ccccc4)CC3)[C@@H]1CO2 (stereo in doubt; (+)15f) [listing 1 of 2 here],0.1
3,COc1cc2c(cc1OC)C1=NO[C@@H](CN3CCN(C/C=C(\C)c4ccccc4)CC3)[C@@H]1CO2 (stereo in doubt; (-)15g),10
4,COc1cc2c(cc1OC)C1=NO[C@@H](CN3CCN(Cc4ccc5ccccc5c4)CC3)[C@@H]1CO2 (stereo in doubt; (-)15h) [listing 2 of 2 here],9.5
5,COc1cc2c(cc1OC)C1=NOC(CN3CCN(Cc4csc5ccccc45)CC3)C1CO2 (stereo not drawn),13
6,COc1cc2c(cc1OC)C1=NO[C@@H](CN3CCN(Cc4ccc5ccccc5c4)CC3)[C@@H]1CO2 (stereo in doubt; (+)15h),0.8
7,COc1cc2c(cc1OC)C1=NOC(CN3CCN(C/C(C)=C/c4ccccc4)CC3)C1CO2 (stereo not drawn),0.2
8,COc1cc2c(cc1OC)C1=NO[C@@H](CN3CCN(C/C(C)=C/c4ccccc4)CC3)[C@@H]1CO2 (stereo in doubt; (-)15f) [listing 1 of 2 here],1.4
9,COc1cc2c(cc1OC)C1=NO[C@@H](CN3CCN(C/C=C(\C)c4ccccc4)CC3)[C@@H]1CO2 (stereo in doubt; (+)15g),0.2
10,COc1ccc2c(c1)C1=NOC(CN3CCN(C/C=C/c4ccccc4)CC3)C1CO2 (stereo not drawn),2.3
11,COc1cc2c(cc1OC)C1=NOC(CN3CCN(CCCc4ccccc4)CC3)C1CO2 (stereo not drawn),1.9
12,COc1cc2c(cc1OC)C1=NOC(CN3CCN(Cc4ccc5ncccc5c4)CC3)C1CO2 (stereo not drawn),36

# Target: T3, Alpha-2A adrenergic receptor (Homo sapiens, UniProt P08913)
# T3 sequence (P08913 whole entry): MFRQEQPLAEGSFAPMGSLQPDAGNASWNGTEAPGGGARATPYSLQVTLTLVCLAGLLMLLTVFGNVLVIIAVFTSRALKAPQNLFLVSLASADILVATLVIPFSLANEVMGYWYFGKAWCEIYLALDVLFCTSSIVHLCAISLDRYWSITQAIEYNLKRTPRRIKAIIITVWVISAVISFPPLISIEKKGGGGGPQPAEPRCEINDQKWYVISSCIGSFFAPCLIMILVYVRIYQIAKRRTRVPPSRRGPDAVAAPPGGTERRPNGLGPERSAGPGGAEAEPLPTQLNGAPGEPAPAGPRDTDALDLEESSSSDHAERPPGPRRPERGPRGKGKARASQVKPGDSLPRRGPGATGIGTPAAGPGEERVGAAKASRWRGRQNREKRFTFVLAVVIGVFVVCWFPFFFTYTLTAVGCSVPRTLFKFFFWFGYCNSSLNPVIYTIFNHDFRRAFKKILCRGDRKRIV
# Assay: In vitro binding affinity towards human alpha-2A adrenergic receptor using [3H]rauwolscine
row,Structure (SMILES),Ki [nM]
1,COc1cc2c(cc1OC)C1=NOC(CN3CCN(CCC(=O)c4ccccc4)CC3)C1CO2 (stereo not drawn),12
2,COc1cc2c(cc1OC)C1=NOC(CN3CCN(Cc4csc5ccccc45)CC3)C1CO2 (stereo not drawn),66
3,COc1ccc2c(c1)C1=NOC(CN3CCN(C/C=C/c4ccccc4)CC3)C1CO2 (stereo not drawn),0.8
4,COc1cc2c(cc1OC)C1=NOC(CN3CCN(CCCc4ccccc4)CC3)C1CO2 (stereo not drawn),26
5,COc1cc2c(cc1OC)C1=NOC(CN3CCN(Cc4ccc5ncccc5c4)CC3)C1CO2 (stereo not drawn),117

# Target: Adrenergic receptor alpha-2 (Rattus norvegicus) (UniProt P22086+P19328+P22909)
# Assay: In vivo effective dose required to inhibit xylazine-induced loss of righting in rats upon subcutaneous administration
# Type: functional, organism-based
row,Structure (SMILES),ED50 [mg/kg]
1,COc1cc2c(cc1OC)C1=NO[C@@H](CN3CCN(C/C(C)=C/c4ccccc4)CC3)[C@@H]1CO2 (stereo in doubt; (+)15f) [listing 2 of 2 here],3.1
2,COc1cc2c(cc1OC)C1=NO[C@@H](CN3CCN(C/C(C)=C/c4ccccc4)CC3)[C@@H]1CO2 (stereo in doubt; (-)15f) [listing 2 of 2 here],> 10
3,COc1cc2c(cc1OC)C1=NOC(CN3CCN(C/C(C)=C/c4ccccc4)CC3)C1CO2 (stereo not drawn),1
4,COc1cc2c(cc1OC)C1=NO[C@@H](CN3CCN(Cc4ccc5ccccc5c4)CC3)[C@@H]1CO2 (stereo in doubt; (-)15h) [listing 1 of 2 here],10
5,COc1cc2c(cc1OC)C1=NO[C@@H](CN3CCN(C/C=C/c4ccccc4)CC3)[C@@H]1CO2 (stereo in doubt; (+)5) [listing 1 of 2 here],2.5
6,COc1ccc2c(c1)C1=NOC(CN3CCN(C/C=C/c4ccccc4)CC3)C1CO2 (stereo not drawn),2.5
7,COc1cc2c(cc1OC)C1=NOC(CN3CCN(CCCc4ccccc4)CC3)C1CO2 (stereo not drawn),2.5
8,COc1cc2c(cc1OC)C1=NOC(CN3CCN(Cc4ccc5ncccc5c4)CC3)C1CO2 (stereo not drawn),5
